# Active and inactive are the calls of the source. The calls are words filed in the database; no cut-off is given here. Numbered stars: 1 amine (or outer) side, 2 acyl side, 3 side chain; on linkers, the order of the positions; unused ones are H or OH. Square brackets hold non-standard residues; d marks the D form. Peptide text beside a SMILES is read from it. GABA(3S-Bn) = O=C(C[C@@H](CN[*:1])Cc1ccccc1)[*:2]; GABA(3R-Bn) = O=C(C[C@H](CN[*:1])Cc1ccccc1)[*:2]
# Legend:
# [1] = system: PBMC; assay: Antiproliferative activity against human PBMC assessed as inhibition of PHA-induced proliferation at 1 to 100 ug/ml; type: functional, cell-based
# How it was run: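 Human PBMC from a single donor were isolated on a ficoll gradient and plated at 2×10^5 cells/well in RPMI-1640 with 10% FCS. Stimulation was PHA 5 μg/mL. Compounds were tested at 1, 10 and 100 μg/mL, with DMSO dilutions as control. After 4 days, proliferation was read by MTT. Result is mean OD of quadruplicate wells ± SE.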
# [2] = system: Blood; assay: Inhibition of LPS-induced TNFalpha secretion in human whole blood cells at 25 ug/ml by immune assay; type: functional
# How it was run: (§1)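 Venous blood from a single donor was diluted 10× in RPMI-1640 and stimulated with E. coli LPS 1 μg/mL, serotype 0:111:B4. Compounds were added at 5 or 25 μg/mL, with DMSO dilutions as controls. After overnight culture, supernatants were frozen at −20 °C. TNF-α was then measured by ELISA.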
# [3] = Retention time of the compound; type: physicochemical
# [4] = system: PBMC; assay: Cytotoxicity against human PBMC cells at 1 to 100 ug/ml after 24 hrs by MTT assay; type: cell-based
# How it was run: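 Human PBMC from a single donor were plated at 3×10^5/well in RPMI-1640 with 10% FCS. Compounds at 1, 10 or 100 μg/mL were added for 24 h. Viability was read by MTT and expressed as percent viable cells versus matching DMSO controls.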
# [5] = system: Blood; assay: Stimulation of LPS-induced TNFalpha secretion in human whole blood cells at 5 ug/ml by immuno assay; type: functional, cell-based; how it was run: as §1
# [6] = system: Blood; assay: Stimulation of LPS-induced TNFalpha secretion in human whole blood cells at 25 ug/ml by immuno assay; type: functional, cell-based; how it was run: as §1
# [7] = system: Blood; assay: Inhibition of LPS-induced TNFalpha secretion in human whole blood cells at 5 ug/ml by immune assay; type: functional; how it was run: as §1
# [8] = system: Mus musculus; assay: Immunosuppressive effect in ovalbumin-induced mouse delayed type hypersensitivity model assessed as inhibition of DTH reaction at 100 ug, ip treated 2 hrs before elicitation of DTH reaction with secoond dose of antigen; type: functional, organism-based
# How it was run: (§2)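 CBA mice were sensitized s.c. at tail base with 5 μg OVA in complete Freund's adjuvant. After 4 days they were challenged with 50 μg OVA in incomplete adjuvant in hind foot pads. Swelling was measured by caliper 24 h later. Unsensitized challenged mice gave background. Compounds in DMSO/saline were given i.p. 2 h before sensitization or 2 h before elicitation, with solvent controls. Result: 5 mice/group, DTH units (10^-2 cm) ± SE.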
# [9] = system: Mus musculus; assay: Immunosuppressive effect in ovalbumin-induced mouse delayed type hypersensitivity model assessed as inhibition of DTH reaction at 100 ug, ip treated 2 hrs before ovalbumin sensitization; type: functional; how it was run: as §2
Retention_time [3],Compound,inhibition [1],inhibition [2],Activity [4],Activity [5],Activity [6],inhibition [7],inhibition [8],inhibition [9],inhibition (INH) [9],inhibition at 25 µg/mL [2],inhibition at 5 µg/mL [7]
10.033 min,CC[C@H](C)[C@@H]1NC(=O)[C@H](CC(C)C)NC(=O)[C@H](Cc2ccccc2)NC(=O)C[C@@H](Cc2ccccc2)CNC(=O)[C@@H]2CCCN2C(=O)[C@@H]2CCCN2C(=O)[C@H](C(C)C)NC(=O)[C@H](CC(C)C)NC(=O)[C@H]([C@@H](C)CC)NC1=O (cyclo(FLIILVPP[GABA(3R-Bn)])),Active,,Dose-dependent effect,,,,,,,,
9.89 min,CC[C@H](C)[C@@H]1NC(=O)[C@H](CC(C)C)NC(=O)[C@H](Cc2ccccc2)NC(=O)C[C@H](Cc2ccccc2)CNC(=O)[C@@H]2CCCN2C(=O)[C@@H]2CCCN2C(=O)[C@H](C(C)C)NC(=O)[C@H](CC(C)C)NC(=O)[C@H]([C@@H](C)CC)NC1=O (cyclo(FLIILVPP[GABA(3S-Bn)])),Active,,Dose-dependent effect,,,,,,,,
11.87 min,CC[C@H](C)[C@@H]1NC(=O)[C@H](CC(C)C)NC(=O)C[C@@H](Cc2ccccc2)CNC(=O)[C@H](Cc2ccccc2)NC(=O)[C@@H]2CCCN2C(=O)[C@@H]2CCCN2C(=O)[C@H](C(C)C)NC(=O)[C@H](CC(C)C)NC(=O)[C@H]([C@@H](C)CC)NC1=O (cyclo(F[GABA(3R-Bn)]LIILVPP)),Active,,Dose-dependent effect,,,,,,,,
11.63 min,CC[C@H](C)[C@@H]1NC(=O)[C@H](CC(C)C)NC(=O)C[C@H](Cc2ccccc2)CNC(=O)[C@H](Cc2ccccc2)NC(=O)[C@@H]2CCCN2C(=O)[C@@H]2CCCN2C(=O)[C@H](C(C)C)NC(=O)[C@H](CC(C)C)NC(=O)[C@H]([C@@H](C)CC)NC1=O (cyclo(F[GABA(3S-Bn)]LIILVPP)),Active,,Non-toxic,,,,Active,Active,,42%,55%
10.543 min,CC[C@H](C)[C@@H]1NC(=O)[C@H](CC(C)C)NC(=O)C[C@@H](Cc2ccccc2)CNC(=O)C[C@H](Cc2ccccc2)CNC(=O)[C@@H]2CCCN2C(=O)[C@@H]2CCCN2C(=O)[C@H](C(C)C)NC(=O)[C@H](CC(C)C)NC(=O)[C@H]([C@@H](C)CC)NC1=O (cyclo(IILVPP[GABA(3S-Bn)][GABA(3R-Bn)]L)),Active,,Dose-dependent effect,,,,,,,,
10.11 min,CC[C@H](C)[C@@H]1NC(=O)[C@H](CC(C)C)NC(=O)C[C@H](Cc2ccccc2)CNC(=O)C[C@H](Cc2ccccc2)CNC(=O)[C@@H]2CCCN2C(=O)[C@@H]2CCCN2C(=O)[C@H](C(C)C)NC(=O)[C@H](CC(C)C)NC(=O)[C@H]([C@@H](C)CC)NC1=O (cyclo(IILVPP[GABA(3S-Bn)][GABA(3S-Bn)]L)),Active,,Dose-dependent effect,,,,,,,,

# Second part, the compound before the results:
Compound,Retention_time [3],inhibition [1],inhibition [2],Activity [4],Activity [5],Activity [6],inhibition [7],inhibition [8],inhibition [9],inhibition (INH) [9],inhibition at 25 µg/mL [2],inhibition at 5 µg/mL [7]
CC[C@H](C)[C@H](N)C(=O)N[C@H](C(=O)N[C@@H](CC(C)C)C(=O)N[C@H](C(=O)N1CCC[C@H]1C(=O)N1CCC[C@H]1C(=O)N[C@@H](Cc1ccccc1)C(=O)NC[C@@H](CC(=O)N[C@@H](CC(C)C)C(=O)O)Cc1ccccc1)C(C)C)[C@@H](C)CC (H-IILVPPF[GABA(3R-Bn)]L-OH),14.168 min,inactive,Active,Non-toxic,,,,,,,,
CC[C@H](C)[C@H](N)C(=O)N[C@H](C(=O)N[C@@H](CC(C)C)C(=O)N[C@H](C(=O)N1CCC[C@H]1C(=O)N1CCC[C@H]1C(=O)N[C@@H](Cc1ccccc1)C(=O)NC[C@H](CC(=O)N[C@@H](CC(C)C)C(=O)O)Cc1ccccc1)C(C)C)[C@@H](C)CC (H-IILVPPF[GABA(3S-Bn)]L-OH),13.177 min,inactive,,Non-toxic,Active,Active,,,,,,
CC[C@H](C)[C@H](N)C(=O)N[C@H](C(=O)N[C@@H](CC(C)C)C(=O)N[C@H](C(=O)N1CCC[C@H]1C(=O)N1CCC[C@H]1C(=O)NC[C@@H](CC(=O)N[C@@H](Cc1ccccc1)C(=O)N[C@@H](CC(C)C)C(=O)O)Cc1ccccc1)C(C)C)[C@@H](C)CC (H-IILVPP[GABA(3R-Bn)]FL-OH),13.383 min,inactive,Active,Non-toxic,,,Active,,,,,
CC[C@H](C)[C@H](N)C(=O)N[C@H](C(=O)N[C@@H](CC(C)C)C(=O)N[C@H](C(=O)N1CCC[C@H]1C(=O)N1CCC[C@H]1C(=O)NC[C@@H](CC(=O)NC[C@@H](CC(=O)N[C@@H](CC(C)C)C(=O)O)Cc1ccccc1)Cc1ccccc1)C(C)C)[C@@H](C)CC (H-IILVPP[GABA(3R-Bn)][GABA(3R-Bn)]L-OH),14.073 min,inactive,Active,Non-toxic,,,Active,Active,Active,50%,,
CC[C@H](C)[C@H](N)C(=O)N[C@H](C(=O)N[C@@H](CC(C)C)C(=O)N[C@H](C(=O)N1CCC[C@H]1C(=O)N1CCC[C@H]1C(=O)NC[C@@H](CC(=O)NC[C@H](CC(=O)N[C@@H](CC(C)C)C(=O)O)Cc1ccccc1)Cc1ccccc1)C(C)C)[C@@H](C)CC (H-IILVPP[GABA(3R-Bn)][GABA(3S-Bn)]L-OH),13.085 min,inactive,,Non-toxic,Active,Active,,,,,,
CC[C@H](C)[C@H](N)C(=O)N[C@H](C(=O)N[C@@H](CC(C)C)C(=O)N[C@H](C(=O)N1CCC[C@H]1C(=O)N1CCC[C@H]1C(=O)NC[C@H](CC(=O)N[C@@H](Cc1ccccc1)C(=O)N[C@@H](CC(C)C)C(=O)O)Cc1ccccc1)C(C)C)[C@@H](C)CC (H-IILVPP[GABA(3S-Bn)]FL-OH),12.69 min,inactive,,Non-toxic,Active,Active,,,,,,
CC[C@H](C)[C@H](N)C(=O)N[C@H](C(=O)N[C@@H](CC(C)C)C(=O)N[C@H](C(=O)N1CCC[C@H]1C(=O)N1CCC[C@H]1C(=O)NC[C@H](CC(=O)NC[C@@H](CC(=O)N[C@@H](CC(C)C)C(=O)O)Cc1ccccc1)Cc1ccccc1)C(C)C)[C@@H](C)CC (H-IILVPP[GABA(3S-Bn)][GABA(3R-Bn)]L-OH),13.938 min,inactive,,Non-toxic,,,,,,,,
CC[C@H](C)[C@H](N)C(=O)N[C@H](C(=O)N[C@@H](CC(C)C)C(=O)N[C@H](C(=O)N1CCC[C@H]1C(=O)N1CCC[C@H]1C(=O)NC[C@H](CC(=O)NC[C@H](CC(=O)N[C@@H](CC(C)C)C(=O)O)Cc1ccccc1)Cc1ccccc1)C(C)C)[C@@H](C)CC (H-IILVPP[GABA(3S-Bn)][GABA(3S-Bn)]L-OH),13.233 min,inactive,,Non-toxic,Active,Active,,,,,,
CC[C@H](C)[C@@H]1NC(=O)[C@H](CC(C)C)NC(=O)C[C@@H](Cc2ccccc2)CNC(=O)C[C@@H](Cc2ccccc2)CNC(=O)[C@@H]2CCCN2C(=O)[C@@H]2CCCN2C(=O)[C@H](C(C)C)NC(=O)[C@H](CC(C)C)NC(=O)[C@H]([C@@H](C)CC)NC1=O (cyclo(IILVPP[GABA(3R-Bn)][GABA(3R-Bn)]L)),9.242 min,Active,,Dose-dependent effect,,,,,,,,
CC[C@H](C)[C@@H]1NC(=O)[C@H](CC(C)C)NC(=O)C[C@H](Cc2ccccc2)CNC(=O)C[C@@H](Cc2ccccc2)CNC(=O)[C@@H]2CCCN2C(=O)[C@@H]2CCCN2C(=O)[C@H](C(C)C)NC(=O)[C@H](CC(C)C)NC(=O)[C@H]([C@@H](C)CC)NC1=O (cyclo(IILVPP[GABA(3R-Bn)][GABA(3S-Bn)]L)),9.605 min,Active,,Dose-dependent effect,,,,,,,,
